From PubChem BioAssay AID652196 (Vanderbilt Specialized Chemistry Center, 2013)

Biological target: Metabotropic glutamate receptor 5 (Rattus norvegicus) (UniProt P31424)
Assay: rat mGlu5 radioligand displacement Ki – biochemical, HEK293A membranes, [3H]methoxyPEPy, full curve, dose response (AID 652196)
Details: rmGlu5 HEK293A membranes, [3H]methoxyPEPy displacement; call rule not given here
Summary of the method: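 System: rat mGlu5 HEK293A cell membranes; amount: 50 µg membrane protein per well; medium: HEPES-buffered HBSS with probenecid, pH 7.4; reagent: radioligand [3H]methoxyPEPy at 2 nM; compound: 10 doses, 0.1 nM–10 µM, 1% DMSO; schedule: membrane, radioligand and compound incubation 1 h at room temperature; measured by: filter binding with scintillation counting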

Sequence of Metabotropic glutamate receptor 5 (Rattus norvegicus) (P31424 whole entry, looked up): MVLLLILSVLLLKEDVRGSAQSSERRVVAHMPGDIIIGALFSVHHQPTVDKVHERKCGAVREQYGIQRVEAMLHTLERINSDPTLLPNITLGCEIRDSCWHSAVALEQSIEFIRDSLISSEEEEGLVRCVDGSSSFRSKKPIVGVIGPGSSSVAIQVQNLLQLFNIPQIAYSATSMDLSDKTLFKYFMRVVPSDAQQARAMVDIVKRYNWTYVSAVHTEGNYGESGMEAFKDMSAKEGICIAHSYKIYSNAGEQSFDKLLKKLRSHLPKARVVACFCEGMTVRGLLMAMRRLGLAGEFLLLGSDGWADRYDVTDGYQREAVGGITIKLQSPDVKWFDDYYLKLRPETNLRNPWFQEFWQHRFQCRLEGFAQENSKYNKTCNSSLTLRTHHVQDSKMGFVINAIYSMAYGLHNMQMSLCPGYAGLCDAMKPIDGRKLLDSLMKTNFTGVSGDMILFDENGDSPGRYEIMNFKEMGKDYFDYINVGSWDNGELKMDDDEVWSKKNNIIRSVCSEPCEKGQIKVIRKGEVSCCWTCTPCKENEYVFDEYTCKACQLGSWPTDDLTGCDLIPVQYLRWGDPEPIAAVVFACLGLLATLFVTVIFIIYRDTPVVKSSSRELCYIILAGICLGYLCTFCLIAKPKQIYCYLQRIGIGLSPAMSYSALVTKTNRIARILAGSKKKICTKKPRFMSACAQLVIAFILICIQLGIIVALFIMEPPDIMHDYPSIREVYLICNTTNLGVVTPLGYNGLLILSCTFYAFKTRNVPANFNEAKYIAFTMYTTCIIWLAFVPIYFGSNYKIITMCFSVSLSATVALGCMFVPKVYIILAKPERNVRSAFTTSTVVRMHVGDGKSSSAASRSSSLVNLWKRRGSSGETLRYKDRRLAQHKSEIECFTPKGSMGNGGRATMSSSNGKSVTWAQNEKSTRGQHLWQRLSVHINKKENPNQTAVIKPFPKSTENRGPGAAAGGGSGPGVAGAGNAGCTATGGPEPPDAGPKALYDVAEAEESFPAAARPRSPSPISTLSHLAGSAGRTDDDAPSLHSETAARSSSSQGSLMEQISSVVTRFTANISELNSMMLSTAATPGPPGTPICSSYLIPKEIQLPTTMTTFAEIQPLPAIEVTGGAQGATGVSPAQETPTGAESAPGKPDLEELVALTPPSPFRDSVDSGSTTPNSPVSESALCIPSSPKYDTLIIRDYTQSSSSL

Ki, active:
O=C(c1ccc(C#Cc2cccc(F)c2)cn1)N1CC2CC2C1 (centres undefined) 18.2 nM
O=C(c1ccc(C#Cc2cccc(F)c2)cn1)N1CCC1 51.6 nM
CC1CCN1C(=O)c1ccc(C#Cc2cccc(F)c2)cn1 (centres undefined) 5.4 nM
O=C(c1ccc(C#Cc2cccc(F)c2)cn1)N1CCC(F)(F)C1 19 nM
O=C(c1ccc(C#Cc2cccc(F)c2)cn1)N1CCCCCC1 18.7 nM
O=C(c1ccc(C#Cc2cccc(F)c2)cn1)N1CCCCC1 12.1 nM
O=C(c1ccc(C#Cc2cccc(F)c2)cn1)N1CCOCC1 67.7 nM
O=C(c1ccc(C#Cc2cccc(F)c2)cn1)N1CC(F)C1 48.7 nM
O=C(c1ccc(C#Cc2cccc(F)c2)cc1)N1CCC1 29.6 nM
